We go through 2 compounds from ChEMBL document CHEMBL1125376, “Class III antiarrhythmic activity of novel substituted 4-[(methylsulfonyl)amino]benzamides and sulfonamides” (J Med Chem, 1992).

“And” between values parts separate entries of the source, which are not always exact repeats. Identical values can stand only once.

The species named for series [1] is Canis familiaris. The experiment in a line: Effect on the transmembrane potential of dog Purkinje fibers paced at a basic cycle length of stimulation of 300 ms, repolarization time to -60 mV, at a concentration of 3 uM. It is filed as functional. Conditions: Canis lupus familiaris, Purkinje fiber. Put shortly: (§1)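 Purkinje fiber bundles were taken from pentobarbital-anesthetized mongrel dogs. They were superfused at 37.5-38.0 °C with Tyrode's (mM: NaCl 138, KCl 4, CaCl2 2, NaHCO3 24, MgCl2 0.5, Na2HPO4 1.8, dextrose 5) gassed with 95% O2-5% CO2, pH 7.3-7.4. Stimulation used 2.0 ms pulses at twice threshold. Fibers were equilibrated ≥1 h before drug. Action potentials were recorded at 4-6 sites and averaged per fiber.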

Series [2] is described as follows: Maximum rate of depolarization of the upstroke of the action potential at 3 uM concentration. Also on record: unit not given beside the values. Put shortly:
(§2)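 Purkinje fiber bundles from pentobarbital-anesthetized mongrel dogs, superfused at 37.5-38.0 °C with Tyrode's solution (95% O2-5% CO2, pH 7.3-7.4). Stimulation with 2.0 ms square pulses at 2× threshold. Fibers equilibrated at least 1 h before drug. Action potentials recorded at four to six sites, control vs drug, and averaged per fiber.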

The species named for series [3] is Canis familiaris. The experiment in a line: Effect on the transmembrane potential of dog Purkinje fibers paced at a basic cycle length of stimulation of 1000 ms, repolarization time to -60 mV at 0.3 uM concentration. It is filed as functional. The following applies: Canis lupus familiaris, Purkinje fiber. Put shortly:
as §1

Series [4] is filed under the species Canis familiaris. The experiment in a line: Effect on the transmembrane potential of dog Purkinje fibers paced at a basic cycle length of stimulation of 1000 ms, repolarization time to -60 mV, at a concentration of 3 uM. It is filed as functional. The following applies: Canis lupus familiaris, Purkinje fiber. Summed up: as §1
For series [5], the species on record is Canis familiaris. The series is described as follows: Effect on the transmembrane potential of dog Purkinje fibers paced at a basic cycle length of stimulation of 300 ms, repolarization time to -60 mV at 0.3 uM concentration. It is filed as functional. Conditions: Canis lupus familiaris, Purkinje fiber. Summed up: as §1
Series [6] concerns Canis familiaris. The series is described as follows: Effect on atrial effective refractory period, after intravenous administration in open-chest anesthetized dogs at dose of 1.0 mg/kg.
Series [7] can be described thus: (§3) Maximum rate of depolarization of the upstroke of the action potential at 3 uM. Summed up:
as §2

Series [8] is filed under the species Canis familiaris. The experiment in a line: Effect on transmembrane potential of dog Purkinje fibers paced at a basic cycle length of stimulation of 300 ms, repolarization time to -60 mV at 3 uM. The format is functional. Conditions: Canis lupus familiaris, Purkinje fiber. Put shortly: as §1
The species named for series [9] is Canis familiaris. The series is described as follows: Effect on the transmembrane potential of dog Purkinje fibers paced at a basic cycle length of stimulation of 1000 ms, repolarization time to -60 mV at 3 uM. The format is functional. The following applies: Canis lupus familiaris, Purkinje fiber. Put shortly: as §1
Series [10] is described as follows: as §3. Summed up:
as §2
This is another data set of the same source.

Series [11] concerns Canis familiaris. The experiment in a line: Prodrug ventricular fibrillation threshold(VFT) in open-chest anesthetized dogs(Control = 8+/-1) at a dose of 2.5 mg/kg iv. It is filed as functional, Canis lupus familiaris, Cardiac ventricle.

For the compound `Cl.Cn1c(N2CCN(C(=O)c3ccc(NS(C)(=O)=O)cc3)CC2)nc2ccccc21`, the APD60 in series [1] stood at 33; in series [3], 17; in series [4], 75; in series [5] it was 6. Moreover, the Vmax in [2] was -3. The Change in series [6] came out at 33%.

As to `CN(CCN(C)S(=O)(=O)c1ccc(NS(C)(=O)=O)cc1)c1nc2ccccc2n1C.Cl`, the Vmax in series [7] is 11; in series [10], 13. Also, the APD60 in series [3] was determined as 46; in [8] it was 40; in series [5], 24; in series [9] it was 57. Also, the VFT in [11] was 8 and 24.
